Data set [1] addresses T1, Estrogen receptor (Homo sapiens, UniProt P03372).
T1 sequence (P03372 whole entry): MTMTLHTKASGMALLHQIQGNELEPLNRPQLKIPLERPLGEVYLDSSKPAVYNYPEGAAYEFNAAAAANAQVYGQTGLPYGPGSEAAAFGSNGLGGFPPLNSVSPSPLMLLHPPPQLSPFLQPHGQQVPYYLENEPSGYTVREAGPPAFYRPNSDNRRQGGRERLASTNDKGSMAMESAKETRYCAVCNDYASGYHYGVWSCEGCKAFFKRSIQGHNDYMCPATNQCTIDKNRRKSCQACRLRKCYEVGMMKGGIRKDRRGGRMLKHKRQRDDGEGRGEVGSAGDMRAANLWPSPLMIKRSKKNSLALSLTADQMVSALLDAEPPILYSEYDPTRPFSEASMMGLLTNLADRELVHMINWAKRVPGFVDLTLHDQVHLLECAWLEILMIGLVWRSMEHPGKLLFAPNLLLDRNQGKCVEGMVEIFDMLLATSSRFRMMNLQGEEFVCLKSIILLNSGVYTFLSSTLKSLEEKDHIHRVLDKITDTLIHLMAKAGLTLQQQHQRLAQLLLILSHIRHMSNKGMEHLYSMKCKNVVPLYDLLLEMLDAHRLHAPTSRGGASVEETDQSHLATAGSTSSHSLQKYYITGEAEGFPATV
Nature of the data set: Binding affinity to ER alpha (unknown origin) by LanthaScreen TR-FRET competitive binding assay. The gist of the method: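 LanthaScreen TR-FRET ERα competitive binding; 12-point half-log concentration response; TR-FRET emission ratio read on microplate reader; IC50 reported.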
A general note: TR-FRET usually uses a lanthanide donor and a delayed reading to cut background.

The target of data set [2] is T1, Estrogen receptor. As to the kind of experiment: Suppression of ER alpha in human MCF7 cells after 24 hrs by immunostaining analysis. The data set is classed as cell-based.
A short description of data set [3]: Octanol-buffer partition coefficient, log D of the compound at ratio of 1:100 at pH 7.4 by shake-flask method. The data set is classed as physicochemical.
Data set [4] in a line: Intrinsic clearance in rat hepatocytes measured per 10^6 cells. The data set is classed as ADME, cell-based, Hepatocyte. As to conditions: read-out: CLH.
Data set [5] in a line: Intrinsic clearance in human hepatocytes measured per 10^6 cells. The settings on record: read-out: CLH. It counts as ADME, cell-based, Hepatocyte.
Data set [6] can be described thus: Dissociation constant, pKa of the compound by potentiometric analysis […] phenol. It counts as physicochemical. In short, it runs like this: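 pKa (acid and phenol) by potentiometric titration.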
Data set [7] addresses Voltage-gated inwardly rectifying potassium channel KCNH2 (Homo sapiens, UniProt Q12809). Nature of the data set: Inhibition of hERG channel by electrophysiology. The data set is classed as toxicity. (In general: The hERG channel carries a current that helps repolarise heart muscle cells.)
Data set [8] is described as follows: Free plasma concentration in rat by LC-UV-MS analysis. It counts as ADME, cell-free. In short, it runs like this: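 Equilibrium dialysis in plasma of the matching species at 37 °C; free and bound concentrations quantified by LC-UV-MS; reported as % free.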
A short description of data set [9]: Thermodynamic solubility of the compound in 0.1 M aqueous phosphate buffer at 25 degC at pH 7.4 after 24 hrs. The data set is classed as physicochemical. As to conditions: read-out: Therm_solubility.

Values after ≈ are worked out from the molar mass of the structure shown.

Chain of Voltage-gated inwardly rectifying potassium channel KCNH2 (Q12809 whole entry): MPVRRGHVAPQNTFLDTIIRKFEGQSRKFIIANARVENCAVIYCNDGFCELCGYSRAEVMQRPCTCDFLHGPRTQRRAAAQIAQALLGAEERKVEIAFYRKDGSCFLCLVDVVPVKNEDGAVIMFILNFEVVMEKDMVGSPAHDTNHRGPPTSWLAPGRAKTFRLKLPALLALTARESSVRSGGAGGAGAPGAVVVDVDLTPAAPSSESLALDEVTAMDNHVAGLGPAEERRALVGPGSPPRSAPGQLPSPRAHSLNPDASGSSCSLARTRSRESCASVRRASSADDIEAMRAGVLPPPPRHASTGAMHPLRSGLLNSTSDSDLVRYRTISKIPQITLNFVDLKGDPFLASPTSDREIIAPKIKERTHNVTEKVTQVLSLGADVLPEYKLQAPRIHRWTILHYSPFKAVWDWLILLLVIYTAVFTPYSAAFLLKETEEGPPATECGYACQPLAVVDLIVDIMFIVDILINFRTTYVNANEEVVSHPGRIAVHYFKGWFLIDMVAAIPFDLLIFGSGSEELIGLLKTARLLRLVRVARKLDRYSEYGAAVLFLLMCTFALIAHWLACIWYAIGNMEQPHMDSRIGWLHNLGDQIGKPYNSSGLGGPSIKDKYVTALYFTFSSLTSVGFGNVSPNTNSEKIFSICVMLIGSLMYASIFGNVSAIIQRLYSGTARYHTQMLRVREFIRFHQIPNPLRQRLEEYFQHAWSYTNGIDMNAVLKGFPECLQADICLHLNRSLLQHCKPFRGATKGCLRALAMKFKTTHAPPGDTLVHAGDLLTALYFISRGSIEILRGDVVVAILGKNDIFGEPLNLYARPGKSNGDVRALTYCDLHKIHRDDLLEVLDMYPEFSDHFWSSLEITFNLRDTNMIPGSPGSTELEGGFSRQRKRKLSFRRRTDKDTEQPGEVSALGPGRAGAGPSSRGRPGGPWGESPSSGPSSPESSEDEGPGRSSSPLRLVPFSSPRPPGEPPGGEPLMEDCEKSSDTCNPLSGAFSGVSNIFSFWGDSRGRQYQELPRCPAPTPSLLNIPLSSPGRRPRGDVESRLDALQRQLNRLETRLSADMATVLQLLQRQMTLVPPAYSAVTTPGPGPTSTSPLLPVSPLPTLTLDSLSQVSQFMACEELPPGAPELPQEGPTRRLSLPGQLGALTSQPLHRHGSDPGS

What is called IC50 is the midpoint of a concentration-inhibition curve. Read a high IC50 as a need for much substance. A word on the logD: it is lipophilicity at a set pH, counting ionised and neutral species. As for `COc1ccc(-c2c(Cc3ccc(/C=C/C(=O)O)cc3)c3ccc(O)cc3oc2=O)cc1`, the IC50 on Estrogen receptor [1] turned out to be 0.0038 µM; against Estrogen receptor [2], 0.35 µM. In addition, the logD in [3] was 1.9.
Turning to `O=C(O)/C=C/c1ccc(Cc2c(-c3ccc(F)cc3Cl)c(=O)oc3cc(O)ccc23)cc1`, the results for the half-inhibitory concentration (IC50) on Estrogen receptor [1] and at Estrogen receptor [2] were 0.0022 µM and 0.178 µM, respectively.
For `Cc1cc(Cl)ccc1-c1c(Cc2ccc(/C=C/C(=O)O)cc2)c2ccc(O)cc2oc1=O`, in that order: 0.0015 µM and 0.03 µM.
Regarding `Cc1cc(F)ccc1-c1c(Nc2ccc(/C=C/C(=O)O)cc2)c2ccc(O)cc2oc1=O`, the IC50 on Estrogen receptor [1] was determined as 0.025 µM; against Estrogen receptor [2], 1.45 µM. Moreover, the log distribution coefficient (logD) in [3] stood at 1.3.
As for `O=C(O)/C=C/c1ccc(Cc2c(-c3cccc(OC(F)(F)F)c3)c(=O)oc3cc(O)ccc23)cc1`, the IC50 on Estrogen receptor [1] worked out at 0.0059 µM; at Estrogen receptor [2], 1.71 µM. The pH-dependent lipophilicity (logD) in data set [3] was found to be 2.9.
For the compound `Cc1cc(F)ccc1-c1c(-c2ccc(/C=C/C(=O)O)cc2)c2ccc(O)cc2oc1=O`, the 50% inhibitory concentration (IC50) on Estrogen receptor [1] was 0.0058 µM; against Estrogen receptor [2], 0.256 µM. The log distribution coefficient (logD) in data set [3] was 2.
`O=C(O)/C=C/c1ccc(Cc2c(-c3ccc(OC(F)(F)F)cc3)c(=O)oc3ccccc23)cc1`: the IC50 on Estrogen receptor [1] was 0.36 µM; at Estrogen receptor [2] it was 1.3 µM. For the same compound, the hepatocyte CLint in [4] stood at 20 µL/min/1e6 cells; in [5] it was 8 µL/min/1e6 cells. Besides, the logD in [3] is 2.8.
For the compound `Cc1cccc(-c2c(Cc3ccc(/C=C/C(=O)O)cc3)c3ccc(O)cc3oc2=O)c1`, the half-inhibitory concentration (IC50) at Estrogen receptor [1] came to 0.017 µM; on Estrogen receptor [2] it was 3.09 µM. In addition, the pH-dependent lipophilicity (logD) in [3] was found to be 2.2.
Consider `O=C(O)/C=C/c1ccc(Cc2c(-c3ccc(C(F)(F)F)cc3)c(=O)oc3cc(O)ccc23)cc1`, for which the half-maximal inhibitory concentration (IC50) was 0.0046 µM at Estrogen receptor [1] and 0.531 µM against Estrogen receptor [2]. For the same compound, the logD in data set [3] was 2.6.
For `O=C(O)/C=C/c1ccc(Cc2c(-c3ccc(Cl)cc3)c(=O)oc3cc(O)ccc23)cc1`, in that order: 0.0037 µM, 0.471 µM and 2.4.
Turning to `CCOc1ccc2c(Oc3ccc(/C=C/C(=O)O)cc3)c(-c3ccc(OC(F)(F)F)cc3C)c(=O)oc2c1`, the IC50 came out at 0.05 µM on Estrogen receptor [1] and 0.253 µM against Estrogen receptor [2]. The results for the hepatocyte CLint in data set [4] and in data set [5] were 21 µL/min/1e6 cells and 20 µL/min/1e6 cells, respectively.
For `COc1cccc(-c2c(Cc3ccc(/C=C/C(=O)O)cc3)c3ccc(O)cc3oc2=O)c1`, the IC50 stood at 0.041 µM at Estrogen receptor [1] and 5.64 µM at Estrogen receptor [2]. The log distribution coefficient (logD) in [3] is 1.9.
Turning to `O=C(O)/C=C/c1ccc(Cc2c(-c3ccc(OC(F)(F)F)cc3)c(=O)oc3cc(F)ccc23)cc1`, the values for the IC50 at Estrogen receptor [1] and at Estrogen receptor [2] were 5.8 µM and 10.6 µM, respectively. The hepatocyte CLint in data set [4] came to 4.4 µL/min/1e6 cells. In data set [3], the logD is 2.5.
With `Cc1cc(F)ccc1-c1c(Cc2ccc(/C=C/C(=O)O)cc2)c2ccc(N)cc2oc1=O`, the hepatocyte CLint in [4] amounted to 18 µL/min/1e6 cells; in data set [5], 10 µL/min/1e6 cells. At Estrogen receptor [2], this compound showed a 50% inhibitory concentration (IC50) of 1.38 µM. The log distribution coefficient (logD) in [3] turned out to be 1.7.
Usually pKa stands for the pH at which an ionisable group is half protonated. Consider `Cc1c(O)ccc2c(Cc3ccc(/C=C/C(=O)O)cc3)c(-c3ccc(OC(F)(F)F)cc3)c(=O)oc12`, for which, in data set [6], the pKa was 8.5. The concentration for half-maximal inhibition (IC50) at Estrogen receptor [1] was 0.28 µM; against Estrogen receptor [2], 5.84 µM. Further, the values for the hepatocyte CLint in data set [4] and in data set [5] were 39 µL/min/1e6 cells and 20 µL/min/1e6 cells, respectively. In addition, in data set [3], the log distribution coefficient (logD) is 3.4.
In the case of `Cc1cc(OC(F)(F)F)ccc1-c1c(Oc2ccc(/C=C/C(=O)O)cc2)c2ccc(C(F)F)cc2oc1=O`, the 50% inhibitory concentration (IC50) came out at 0.05 µM on Estrogen receptor [1] and 0.506 µM at Estrogen receptor [2]. Besides, the hepatocyte CLint was 3 µL/min/1e6 cells in [4] and 11 µL/min/1e6 cells in [5]. For the same compound, in data set [3], the logD was found to be 3.
For `Cc1cc(F)ccc1-c1c(Oc2ccc(/C=C/C(=O)O)cc2)c2cc(F)c(O)cc2oc1=O`, the pKa in [6] turned out to be 5.8. The IC50 on Estrogen receptor [1] was 0.0074 µM; at Estrogen receptor [2], greater than 3 µM. Further, the hepatocyte CLint in data set [4] came out at 84 µL/min/1e6 cells; in [5] it was 28 µL/min/1e6 cells. Also, the log distribution coefficient (logD) in data set [3] worked out at 0.8.
As to `Cc1cc(F)ccc1-c1c(Oc2ccc(/C=C/C(=O)O)cc2)c2ccc(O)c(F)c2oc1=O`, the pKa in data set [6] was 6.1. Moreover, the values for the half-inhibitory concentration (IC50) on Estrogen receptor [1] and against Estrogen receptor [2] were 0.0032 µM and 0.509 µM, respectively. In addition, the hepatocyte CLint came to 33 µL/min/1e6 cells in [4] and 11 µL/min/1e6 cells in [5]. In data set [3], the log distribution coefficient (logD) was determined as 0.6.
Take `COc1ccc2c(Cc3ccc(/C=C/C(=O)O)cc3)c(-c3ccc(OC(F)(F)F)cc3)c(=O)oc2c1`: the IC50 on Estrogen receptor [1] is 1.1 µM; against Estrogen receptor [2], 3.6 µM. For the same compound, the hepatocyte CLint in data set [4] and in data set [5] was 23 µL/min/1e6 cells each time. The log distribution coefficient (logD) in data set [3] was determined as 3.
As to `COc1cc(F)ccc1-c1c(Cc2ccc(/C=C/C(=O)O)cc2)c2ccc(O)cc2oc1=O`, the values for the 50% inhibitory concentration (IC50) at Estrogen receptor [1] and on Estrogen receptor [2] were 0.011 µM and 2.26 µM, respectively. The logD in data set [3] was determined as 1.8.
For `Cc1cc(OC(F)(F)F)ccc1-c1c(Cc2ccc(/C=C/C(=O)O)cc2)c2ccc(O)cc2oc1=O` the same measures were 0.001 µM, 0.007 µM and 3.1.
On to `O=C(O)/C=C/c1ccc(Cc2c(-c3ccc(OC(F)(F)F)cc3)c(=O)oc3cc(O)ccc23)cc1`, for which the pKa in [6] is 8.7. Moreover, the figures for the half-maximal inhibitory concentration (IC50) on Estrogen receptor [1] and against Estrogen receptor [2] were 0.0016 µM and 0.052 µM, respectively. The hepatocyte CLint in [4] was 40 µL/min/1e6 cells; in [5] it was 9 µL/min/1e6 cells. Also, the logD in data set [3] was 2.8.
As a reminder, the fraction unbound is free concentration divided by total concentration. `CC/C(=C(\c1ccc(O)cc1)c1ccc(/C=C/C(=O)O)cc1)c1ccccc1` yielded a half-maximal inhibitory concentration (IC50) in data set [7] greater than 100 µM. Besides, the unbound share (fraction unbound) in data set [8] stood at 0.0009. Further, the solubility thermodynamic at 24 h in [9] was 200 µM (≈ 74.1 µg/mL). For the same compound, the hepatocyte CLint in data set [4] was 12 µL/min/1e6 cells.
For `O=C(O)/C=C/c1ccc(Cc2c(-c3ccc(F)cc3F)c(=O)oc3cc(O)ccc23)cc1`, the values for the IC50 on Estrogen receptor [1] and at Estrogen receptor [2] were 0.003 µM and 0.66 µM, respectively. Besides, the logD in [3] stood at 1.7.
For the compound `Cc1cc(F)ccc1-c1c(Cc2ccc(/C=C/C(=O)O)cc2)c2ccc(C(F)F)cc2oc1=O`, the results for the half-maximal inhibitory concentration (IC50) on Estrogen receptor [1] and at Estrogen receptor [2] were 0.39 µM and greater than 2.15 µM, respectively. Further, the hepatocyte CLint was 16 µL/min/1e6 cells in data set [4] and less than 3 µL/min/1e6 cells in [5]. In data set [3], the logD came to 2.2.
`Cc1cc(F)ccc1-c1c(N(C)c2ccc(/C=C/C(=O)O)cc2)c2ccc(O)cc2oc1=O`: the IC50 on Estrogen receptor [1] was 0.0099 µM; against Estrogen receptor [2], 0.06 µM. The logD in data set [3] is 2.3.
With `Cc1cc2c(Cc3ccc(/C=C/C(=O)O)cc3)c(-c3ccc(OC(F)(F)F)cc3)c(=O)oc2cc1O`, the pKa in [6] was 7.6. Further, the figures for the IC50 at Estrogen receptor [1] and against Estrogen receptor [2] were 0.01 µM and 0.32 µM, respectively. Further, the hepatocyte CLint was determined as 37 µL/min/1e6 cells in data set [4] and 17 µL/min/1e6 cells in data set [5]. The log distribution coefficient (logD) in data set [3] amounted to 3.1.
For the compound `Cc1cc(F)ccc1-c1c(Cc2ccc(/C=C/C(=O)O)cc2)c2ccc(O)cc2oc1=O`, the pKa in data set [6] is 7.7. Besides, the 50% inhibitory concentration (IC50) on Estrogen receptor [1] amounted to 0.0039 µM; on Estrogen receptor [2], 0.117 µM. Further, the hepatocyte CLint in [4] amounted to 81 µL/min/1e6 cells; in data set [5], 11 µL/min/1e6 cells. In data set [3], the pH-dependent lipophilicity (logD) stood at 2.1.

The values above are taken from ChEMBL document CHEMBL3425438, “Investigation of (E)-3-[4-(2-Oxo-3-aryl-chromen-4-yl)oxyphenyl]acrylic Acids as Oral Selective Estrogen Receptor Down-Regulators” (J Med Chem, 2015).
